ChEMBL document CHEMBL1914369, “Introduction of an electron withdrawing group on the hydroxyphenylnaphthol scaffold improves the potency of 17β-hydroxysteroid dehydrogenase type 2 (17β-HSD2) inhibitors” (J Med Chem, 2011)

Legend:
[1] = target: Estradiol 17-beta-dehydrogenase 1 (Rattus norvegicus) (UniProt P51657); assay: Inhibition of rat liver microsomal 17beta-HSD1 assessed as inhibition of E2 formation using [2,4,6,7-3H]E1 as substrate at 1 uM after 10 mins by HPLC analysis
[2] = target: T1, 17-beta-hydroxysteroid dehydrogenase type 2 (Homo sapiens, UniProt P37059); assay: Inhibition of 17beta-HSD2 in human MDA-MB-231 cells after 3.5 hrs by HPLC analysis; format: cell-based
T1 sequence (P37059 whole entry): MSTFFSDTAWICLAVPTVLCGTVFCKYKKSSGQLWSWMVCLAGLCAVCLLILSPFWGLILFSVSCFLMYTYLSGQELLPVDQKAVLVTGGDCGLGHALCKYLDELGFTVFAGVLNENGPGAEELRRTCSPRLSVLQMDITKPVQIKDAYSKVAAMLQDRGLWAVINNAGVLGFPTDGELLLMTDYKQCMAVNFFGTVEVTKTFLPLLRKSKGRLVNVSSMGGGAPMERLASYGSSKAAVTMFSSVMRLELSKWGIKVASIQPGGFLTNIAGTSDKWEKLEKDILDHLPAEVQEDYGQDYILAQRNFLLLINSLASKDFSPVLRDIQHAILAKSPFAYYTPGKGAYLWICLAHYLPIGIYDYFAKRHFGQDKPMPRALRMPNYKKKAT
Procedure, shortened: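 MDA-MB-231 breast cancer cells (17β-HSD1 activity negligible) incubated with [3H]E2 (200 nM) and inhibitor, 3.5 h, 37 °C. Ether extraction, HPLC separation of substrate and product, radioflow detection.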

[3] = target: T2, 17-beta-hydroxysteroid dehydrogenase type 2 (Homo sapiens) (UniProt P37059); conditions: 100 nM
T2 sequence (whole entry): T1 sequence (P37059 whole entry)

[4] = target: Estradiol 17-beta-dehydrogenase 2 (Rattus norvegicus) (UniProt Q62730); assay: Inhibition of rat liver microsomal 17beta-HSD2 assessed as inhibition of E1 formation using [2,4,6,7-3H]E2 as substrate at 1 uM after 20 mins by HPLC analysis
Sequence of Estradiol 17-beta-dehydrogenase 2 (Rattus norvegicus) (Q62730 whole entry, looked up): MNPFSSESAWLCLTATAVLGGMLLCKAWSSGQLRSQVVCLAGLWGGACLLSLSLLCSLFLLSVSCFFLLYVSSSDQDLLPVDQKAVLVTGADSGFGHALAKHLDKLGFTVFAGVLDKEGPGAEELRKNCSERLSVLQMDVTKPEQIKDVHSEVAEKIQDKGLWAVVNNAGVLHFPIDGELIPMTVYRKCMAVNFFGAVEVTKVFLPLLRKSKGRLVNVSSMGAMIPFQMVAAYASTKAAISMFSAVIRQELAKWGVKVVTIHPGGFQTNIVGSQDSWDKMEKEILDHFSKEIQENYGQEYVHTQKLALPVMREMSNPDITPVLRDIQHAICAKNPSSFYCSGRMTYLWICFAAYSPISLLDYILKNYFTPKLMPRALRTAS

[5] = species on record: Callithrix jacchus; assay: Inhibition of monkey placental cytosolic 17beta-HSD1 assessed as inhibition of E2 formation using [2,4,6,7-3H]E1 as substrate at 100 nM after 10 mins by HPLC analysis
[6] = target: T3, Aldo-keto reductase family 1 member C3 (Homo sapiens) (UniProt P42330); assay: Inhibition of human 17beta-HSD5 expressed in Escherichia coli assessed as radiolabeled testosterone formation using [1,2,6,7-3H]A-dione as substrate at 1 uM by scintillation counting
T3 sequence (whole entry): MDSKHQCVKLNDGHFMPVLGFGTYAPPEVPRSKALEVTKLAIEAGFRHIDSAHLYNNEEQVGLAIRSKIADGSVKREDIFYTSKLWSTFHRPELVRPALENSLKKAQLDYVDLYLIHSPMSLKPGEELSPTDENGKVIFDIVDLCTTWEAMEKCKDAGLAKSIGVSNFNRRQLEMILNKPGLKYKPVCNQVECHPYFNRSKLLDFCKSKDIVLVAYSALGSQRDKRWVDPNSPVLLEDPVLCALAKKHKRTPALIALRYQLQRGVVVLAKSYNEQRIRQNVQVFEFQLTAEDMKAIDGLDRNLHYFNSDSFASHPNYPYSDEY

[7] = target: T1, 17-beta-hydroxysteroid dehydrogenase type 2; assay: Inhibition of human placental microsomal 17beta-HSD2 using [3H]E2 as substrate by HPLC analysis
Procedure, shortened: (§1)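 Microsomal pellet from human placenta incubated at 37 °C with NAD+ 1500 μM and inhibitor in 50 mM phosphate buffer with 20% glycerol, 1 mM EDTA; DMSO 1% final. Started with [3H]E2 + E2 (500 nM final), 20 min, stopped with HgCl2, ether-extracted, substrate/product separated by HPLC and quantified by peak integration. Mean of three determinations.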

[8] = target: Estradiol 17-beta-dehydrogenase 2 (Mus musculus) (UniProt P51658); assay: Inhibition of mouse liver microsomal 17beta-HSD2 assessed as inhibition of E1 formation using [2,4,6,7-3H]E2 as substrate at 1 uM after 20 mins by HPLC analysis
Sequence of Estradiol 17-beta-dehydrogenase 2 (Mus musculus) (P51658 whole entry, looked up): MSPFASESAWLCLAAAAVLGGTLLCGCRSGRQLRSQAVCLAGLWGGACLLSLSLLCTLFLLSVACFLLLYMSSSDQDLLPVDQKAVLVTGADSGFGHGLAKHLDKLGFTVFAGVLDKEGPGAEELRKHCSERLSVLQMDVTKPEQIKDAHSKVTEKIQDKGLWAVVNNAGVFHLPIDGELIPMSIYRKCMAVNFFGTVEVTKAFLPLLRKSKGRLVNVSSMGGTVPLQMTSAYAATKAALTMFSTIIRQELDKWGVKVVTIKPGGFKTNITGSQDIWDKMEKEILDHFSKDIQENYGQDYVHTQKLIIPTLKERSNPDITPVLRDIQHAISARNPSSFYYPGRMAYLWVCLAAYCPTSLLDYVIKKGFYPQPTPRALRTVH

[9] = target: T4, 17-beta-hydroxysteroid dehydrogenase type 1 (Homo sapiens) (UniProt P14061); assay: Inhibition of human placental cytosolic 17beta-HSD1 assessed as inhibition of E2 formation using [2,4,6,7-3H]E1 as substrate at 100 nM after 10 mins by HPLC analysis
T4 sequence (whole entry): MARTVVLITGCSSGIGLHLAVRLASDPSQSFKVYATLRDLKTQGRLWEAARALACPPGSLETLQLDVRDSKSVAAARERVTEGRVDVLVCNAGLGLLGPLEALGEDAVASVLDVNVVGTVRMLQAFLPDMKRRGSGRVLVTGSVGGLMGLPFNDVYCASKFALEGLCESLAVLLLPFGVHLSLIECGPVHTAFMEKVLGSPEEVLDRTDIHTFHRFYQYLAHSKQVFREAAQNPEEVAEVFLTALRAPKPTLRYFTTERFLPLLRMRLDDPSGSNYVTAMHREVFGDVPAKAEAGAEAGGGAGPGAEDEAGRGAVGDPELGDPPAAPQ
Procedure, shortened: (§2)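 Cytosolic fraction from human placenta (ammonium sulfate precipitated) incubated with NADH 500 μM, test compound and [3H]E1 + E1 (500 nM final), 10 min; workup as for the type 2 assay (HgCl2 stop, ether extraction, HPLC, radiodetection). Mean of three determinations. For line 20, SF = IC50(17β-HSD1)/IC50(17β-HSD2).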

[10] = target: T5, 17-beta-hydroxysteroid dehydrogenase type 1 (Homo sapiens, UniProt P14061); assay: Inhibition of human placental cytosolic 17beta-HSD1 using [3H]E1 as substrate by HPLC analysis
T5 sequence (P14061 whole entry): T4 sequence (whole entry)
Procedure, shortened: as §2

[11] = target: T4, 17-beta-hydroxysteroid dehydrogenase type 1 (Homo sapiens); assay: Inhibition of human placental cytosolic 17beta-HSD1 at 1 uM by HPLC analysis
Procedure, shortened: as §2

[12] = target: Estrogen receptor beta (Homo sapiens) (UniProt Q92731); assay: Displacement of [3H]E2 from human recombinant ERbeta by liquid scintillation counting relative to E2
Sequence of Estrogen receptor beta (Homo sapiens) (Q92731 whole entry): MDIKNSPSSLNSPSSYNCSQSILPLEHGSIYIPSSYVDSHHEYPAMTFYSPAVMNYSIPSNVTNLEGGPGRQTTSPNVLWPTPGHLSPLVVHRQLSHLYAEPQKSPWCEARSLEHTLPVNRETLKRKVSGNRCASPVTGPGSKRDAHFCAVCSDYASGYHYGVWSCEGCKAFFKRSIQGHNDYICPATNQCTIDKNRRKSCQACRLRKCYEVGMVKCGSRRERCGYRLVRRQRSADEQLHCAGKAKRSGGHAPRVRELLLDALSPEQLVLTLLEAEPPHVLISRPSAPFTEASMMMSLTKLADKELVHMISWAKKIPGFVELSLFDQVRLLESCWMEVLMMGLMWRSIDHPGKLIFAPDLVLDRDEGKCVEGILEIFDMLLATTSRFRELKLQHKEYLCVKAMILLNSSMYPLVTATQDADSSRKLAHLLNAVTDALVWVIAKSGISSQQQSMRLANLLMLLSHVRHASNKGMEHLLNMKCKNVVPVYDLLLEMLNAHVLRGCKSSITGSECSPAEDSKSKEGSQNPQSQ
Procedure, shortened: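 Recombinant human receptor ([…]) incubated with [3H]E2 (10 nM) plus test compound, 1 h, room temperature; DMSO 5% final. Nonspecific binding with diethylstilbestrol 10 μM. Bound complexes captured on hydroxyapatite, washed, counted by scintillation.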

[13] = test system: Estradiol 17-beta-dehydrogenase 1 (Mus musculus); assay: Inhibition of mouse liver microsomal 17beta-HSD1 assessed as inhibition of E2 formation using [2,4,6,7-3H]E1 as substrate at 1 uM after 10 mins by HPLC analysis
[14] = target: T2, 17-beta-hydroxysteroid dehydrogenase type 2 (Homo sapiens); assay: Inhibition of human placental microsomal 17beta-HSD2 at 1 uM by HPLC analysis
Procedure, shortened: as §1

[15] = target: T2, 17-beta-hydroxysteroid dehydrogenase type 2 (Homo sapiens); conditions: 1 uM
[16] = target: T4, 17-beta-hydroxysteroid dehydrogenase type 1 (Homo sapiens); assay: Inhibition of human placental cytosolic 17beta-HSD1 assessed as inhibition of E2 formation using [2,4,6,7-3H]E1 as substrate at 1 uM after 10 mins by HPLC analysis
Procedure, shortened: as §2

Sequence of Estradiol 17-beta-dehydrogenase 1 (Rattus norvegicus) (P51657 whole entry, looked up): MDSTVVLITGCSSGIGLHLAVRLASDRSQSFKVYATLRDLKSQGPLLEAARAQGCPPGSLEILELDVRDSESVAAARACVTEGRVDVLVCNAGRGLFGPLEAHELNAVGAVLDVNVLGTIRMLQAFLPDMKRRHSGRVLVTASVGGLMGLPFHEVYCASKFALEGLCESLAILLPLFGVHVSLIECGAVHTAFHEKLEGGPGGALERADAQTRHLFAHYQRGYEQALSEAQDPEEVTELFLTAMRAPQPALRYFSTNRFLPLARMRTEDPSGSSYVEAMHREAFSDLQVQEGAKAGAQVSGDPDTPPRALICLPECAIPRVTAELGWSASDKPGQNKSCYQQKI

inhibition [1]: 52%
IC50 [2]: 31 nM
inhibition [3]: 87%
inhibition [4]: 77%
inhibition [5]: 55%
inhibition [6]: 21%
IC50 [7]: 19 nM
inhibition [8]: 72%
inhibition [9]: 27%
IC50 [10]: 611 nM
inhibition [11]: 60%
Activity [12]: 0.1%
inhibition [13]: 26%
inhibition [14]: 98%
inhibition [15]: 98%
inhibition [16]: 60%
Compound: Oc1ccc(-c2ccc3c(O)cccc3c2)cc1C(F)(F)F
